MrgX1 agonist: agonists of human MrgX1 receptor; B-score at 10 µM; MrgX1-HEK293 cells, Fluo-4 calcium fluorescence, agonist mode; hits give high values; 310,000 tested, 0.44% active; AID 588627; Q96LB2;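 active means calcium response B-score plate-corrected fluorescence ratio at least 3 library SD, with starting fluorescence B-score inside 5 SD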
Target sequence (Q96LB2 whole entry, looked up): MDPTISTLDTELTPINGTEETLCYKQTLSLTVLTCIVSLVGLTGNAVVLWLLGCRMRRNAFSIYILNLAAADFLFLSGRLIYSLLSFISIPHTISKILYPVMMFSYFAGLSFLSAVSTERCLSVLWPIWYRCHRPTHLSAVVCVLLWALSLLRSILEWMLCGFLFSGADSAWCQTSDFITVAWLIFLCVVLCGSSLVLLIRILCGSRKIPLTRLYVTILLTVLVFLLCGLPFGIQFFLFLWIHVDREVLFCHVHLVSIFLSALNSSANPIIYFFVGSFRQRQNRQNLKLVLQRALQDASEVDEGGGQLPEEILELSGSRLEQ
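System – MrgX1-expressing HEK293 cells · Incubation – cells plated overnight, dye loaded 0.5 h 37 °C, 0.5 h room temperature · Technique – kinetic Fluo-4 NW fluorescence of intracellular calcium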
MrgX1 antag: antagonists of human MrgX1 receptor; AID 588676; 310,000 tested, 1.3% active; Q96LB2; MRGX1-HEK293 calcium flux, Fluo-4, BAM8-22 antagonism; hits give low values; B-score at 10 µM;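 active means calcium-response B-score plate-corrected more than 3 library SD below zero, starting fluorescence within 5 deviations, no agonist response on first addition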;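 further: peak minus trough fluorescence over baseline after final BAM8-22 challenge near maximal dose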
RGS4 pot: potentiators or activators of RGS4; B-score at 10 µM; 310,000 tested, 0.92% active; HEK293 M3R/inducible RGS4, carbachol calcium flux Fluo4; hits give low values;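 active means B-score of the integrated calcium signal more than 4 SD below the library mean, with starting fluorescence not abnormally high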;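 further: negative B-score means reduced calcium response which marks RGS4 activation or potentiation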
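test system = HEK293 cells with stable M3R and inducible RGS4 | schedule = recording 10 s baseline at 1 Hz, 100 s post-agonist | technique = Fluo4-AM (2 µM) calcium-flux fluorescence, kinetic read | measure = Agonist-evoked peak-minus-minimum fluorescence over baseline, integrated ratio, B score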
MrgX1 PAM: allosterically activates human MrgX1 receptor signaling; Q96LB2; MrgX1-HEK293, Fluo-4 calcium flux, FDSS; hits give high values; B-score at 10 µM; 310,000 tested, 0.63% active;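 active means plate-corrected calcium response at least 3 library SD above typical, normal starting fluorescence, not activating the receptor alone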;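 further: compound read alongside a low EC10 to EC30 dose of BAM8-22 agonist; peak minus trough fluorescence over baseline measured at the second addition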
RGS4 block: inhibitors of human RGS4; P49798; HEK293 M3R/RGS4 inducible, Fluo-4 calcium flux; hits give high values; triggered by carbachol at its EC20; B-score at 10 µM; 310,000 tested, 0.45% active; AID 463165;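 active means B-score, a plate-corrected calcium signal, over three deviations above library mean, with baseline fluorescence within five deviations of library mean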;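 further: RGS4 expression induced by doxycycline in cells with stable M3 receptor; B-score is computed from the integrated fluorescence ratio over baseline after carbachol; higher B-score means a larger calcium signal and so more RGS4 inhibition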
Target sequence (P49798 whole entry, looked up): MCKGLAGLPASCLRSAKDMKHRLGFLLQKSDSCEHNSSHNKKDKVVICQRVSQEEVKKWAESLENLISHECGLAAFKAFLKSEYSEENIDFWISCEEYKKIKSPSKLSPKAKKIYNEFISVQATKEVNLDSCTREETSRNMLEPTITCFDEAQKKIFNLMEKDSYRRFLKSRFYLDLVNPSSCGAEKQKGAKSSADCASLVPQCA
RGS4 activ val: RGS4 activation, validation assay | shares compounds with RGS4 pot | HEK293 M3R/RGS4 inducible, carbachol calcium flux Fluo4 | inhibition, % at 10 µM | 1,100 tested, 89% active;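 active means inhibition above 3 SD of the buffer control wells, cut at about 41% in these data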;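 further: signal is the integrated peak-minus-minimum Fluo4 fluorescence over baseline ratio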
M3R Ca counter: RGS4 activator counter-screen hit in non-induced cells; shares compounds with RGS4 pot; HEK293 M3R non-induced RGS4, Fluo4 calcium flux; after carbachol challenge at its EC90; inhibition, % at 10 µM; 1,100 tested, 82% active;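 active means inhibition exceeding 3 SD of buffer-only control wells, cut at about 26% in these data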;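 further: percent drop in integrated peak-minus-baseline over baseline Fluo4 ratio after carbachol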
RGS4 block valid: validation of RGS4 inhibitors; shares compounds with RGS4 block; HEK293 M3R/RGS4, carbachol calcium Fluo-4 fluorescence; carbachol added at its EC20; 0 = buffer wells, 100 = carbachol control; calcium response, % at 10 µM; 1,700 tested, 65% active; AID 492999;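 active means duplicate-averaged calcium response above the buffer-only control mean plus 5 SD of those controls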;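 further: integrated fluorescence ratio F max minus min over baseline F0; higher response in RGS4-induced cells means RGS4 inhibition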
RGS4 uninduced: non-induced cell nonspecific activity of RGS4 inhibitors; shares compounds with RGS4 block; HEK293 M3R non-induced, carbachol calcium Fluo-4; submaximal (EC20) carbachol stimulus; buffer wells 0%, carbachol control wells 100%; activity (percent), % at 10 µM; 1,900 tested, 20% active; AID 493000; call rule not given here;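 further: RGS4 induction absent so cells express M3R without RGS4; higher means more calcium signal and flags a non-specific hit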
RGS4 inh ctr2: second RGS4 inhibitor counter-screen in uninduced cells lacking carbachol; shares compounds with RGS4 block; HEK293 M3R/RGS4 non-induced, Fluo-4 calcium, no carbachol; normalised: buffer wells 0%, carbachol wells 100%; calcium response (agonist-mode artifact), % at 10 µM; 1,900 tested, 22% active;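 active means duplicate-averaged calcium rise in uninduced cells above buffer wells' mean plus 5 SD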
* = called active by the depositor; i = inactive; · = no result given. Hits are enriched below; roughly 3.5% of the tested compounds scored in any of these assays.

SMILES	MrgX1 agonist	MrgX1 antag	RGS4 pot	MrgX1 PAM	RGS4 block	RGS4 activ val	M3R Ca counter	others
OC(c1ccccc1)(c1ccc(Cl)cc1)C1CN2CCC1CC2 (stereo not drawn)	i	i	-9.06*	i	i	78.0*	57.3*
CCCCCCn1c(O)c(/C=N/N2CCCCCC2)c(=O)[nH]c1=O	i	i	i	i	i	·	·
COc1ccc(Cn2c(O)c(/C=N/NC(=O)c3ccccc3)c(=O)[nH]c2=O)cc1	i	i	i	i	i	·	·	RGS4 uninduced=i;RGS4 inh ctr2=9.5%*
CC(C)c1ccc(NC(=O)CCNC(=O)N2C[C@H]3C[C@@H](C2)c2cccc(=O)n2C3)cc1	i	i	i	i	i	·	·
Brc1ccc2c(c1)C(OC1CN3CCC1CC3)c1ccccc1CS2 (stereo not drawn)	i	i	-14.2*	i	i	94.5*	90.3*
CC(Cc1ccccc1)N1C(=O)c2ccccc2C1=O (stereo not drawn)	i	i	i	i	i	·	·
O=P1(Nc2ccc(F)cc2)COc2ccccc2OC1	i	i	i	i	i	·	·
CC1=C(C(=O)OC(C)C)[C@]2(C(=O)N(CC(N)=O)c3ccccc32)C(C#N)=C(N)O1	i	i	i	i	i	·	·
COC(=O)C1=C(c2cc3ccccc3s2)C[C@@H]2CC[C@H]1N2C(=O)NCCNC(C)=O	i	i	i	i	i	·	·
CN1CCc2nc(SCC(=O)OC(C)(C)C)c(C#N)cc2C1	i	i	i	i	i	·	·
Nc1c(C(=O)NCc2ccco2)c2nc3ccccc3nc2n1Cc1ccccc1	i	i	i	i	i	·	·
O=C(N/N=C/c1c(O)n(CCc2ccc(F)cc2)c(=O)[nH]c1=O)c1ccccc1	i	i	i	i	i	·	·
Cc1ccc(C(C)C)c(OCC#CCN2CCCC2)c1	i	i	-9.1*	i	i	91.0*	40.8*
Cc1ncc(CN2CCCC(C(=O)c3ccc(C(C)(C)C)cc3)C2)s1 (stereo not drawn)	i	i	i	i	i	·	·
Nc1c(C(=O)NCc2ccco2)c2nc3ccccc3nc2n1CCN1CCOCC1	i	i	i	i	5.33*	·	·	RGS4 block valid=13.5%*;RGS4 uninduced=42.5%*;RGS4 inh ctr2=15.5%*
CCCn1ncc(CN2CCCC(C(=O)c3cccc(OC)c3)C2)c1C (stereo not drawn)	i	i	-9.14*	i	i	91.0*	70.3*
O=[N+]([O-])c1ccc(NC2CCCC2)c2ccncc12	i	i	i	i	i	·	·
O=C(c1ccc2c(c1)OCO2)C1CCCN(Cc2c(F)cccc2Cl)C1 (stereo not drawn)	i	i	-8.59*	i	i	92.5*	80.8*
COc1cccc(CNC2CN3CCC2CC3)c1OC (stereo not drawn)	i	i	-7.73*	i	i	56.0*	25.8*
CC(C)CCn1c(=O)c(C(=O)Nc2ccccc2S(N)(=O)=O)c(O)c2ccccc21	i	i	i	i	i	·	·
O=c1[nH]c(=O)n(Cc2ccccc2Cl)c(O)c1/C=C1/C=CC=N1	i	i	i	i	i	·	·
O=C1NC(=O)C(=Cc2ccc3ccccc3c2)C(=O)N1	i	i	i	i	i	·	·
CN(CC(=O)Nc1ccccc1-c1ccccc1)C1CCCCC1	i	i	-9.56*	i	i	91.5*	55.3*
c1ccc(C(OCCN2CCNCC2)c2ccccc2)cc1	i	i	-9.5*	i	i	91.5*	74.3*
C=C(CO)CC1CC(O)[C@]2(C)OC3CC4OC5C[C@]6(C)O[C@]7(C)CCC8OC9C[C@]%10(C)OC%11C(C)=CC(=O)OC%11CC%10OC9C[C@@H](C)C8OC7CC6O[C@]5(C)C/C=C\C4OC3CC2O1 (stereo partly drawn)	i	i	i	i	i	·	·	RGS4 uninduced=i;RGS4 inh ctr2=i
SMILES	MrgX1 agonist	MrgX1 antag	RGS4 pot	MrgX1 PAM	RGS4 block	RGS4 activ val	M3R Ca counter	others
O=C(c1ccc(Cl)cc1)C1CCCN(C2CCSCC2)C1 (stereo not drawn)	i	i	-7.88*	i	i	91.5*	54.8*
CCn1ccnc1CN1CCCC(C(=O)c2ccc(SC)cc2)C1 (stereo not drawn)	i	i	-10.3*	i	i	91.5*	89.8*
CC1(C(O)(C#CCN2CCCCC2)c2ccccc2)CCCC1 (stereo not drawn)	i	i	-7.56*	i	i	93.0*	89.3*
OC(CC#CCN1CCCCCC1)(c1ccccc1)C1CCCC1 (stereo not drawn)	i	i	-7.65*	i	i	93.0*	94.8*
O=C(c1cccs1)C1CN2CCC1CC2 (stereo not drawn)	i	i	-9.31*	i	i	60.0*	0.0
CCCCc1nc(N2CCNCC2)c(C#N)c2c1CSC(C)(C)C2	i	i	i	i	i	·	·
CCN1C[C@@]2(COC)C3[C@@H](OC)[C@H]4[C@@H]1[C@@]3(C1C[C@@]3(O)[C@H](OC(=O)c5ccccc5)C1[C@]4(OC(C)=O)[C@@H](O)[C@H]3OC)[C@@H](OC)C[C@H]2O (stereo partly drawn)	i	i	i	i	i	·	·
CCOc1cccc(CNCCc2c(C)[nH]c3ccc(OC(F)(F)F)cc23)c1O	i	-5.29*	-8.92*	i	i	90.0*	89.8*
Cc1cccc(-n2c(/C=C/c3ccccn3)nc3ccccc3c2=O)c1	i	i	i	i	i	·	·
CCC[N+]12CCC(CC1)C(=C(c1ccccc1)c1ccccc1)C2	i	i	-11.7*	i	i	90.0*	63.8*
Cc1cc(OC(=O)c2ccco2)c2c3c(c(=O)oc2c1)CCCC3	i	i	i	i	i	·	·
Cc1ccc(-c2nc3ccccc3c(=O)n2-c2cccc(C)n2)cc1	i	i	-10.4*	i	i	47.5*	83.8*
CCOc1cc2c(cc1OCC)-n1cccc1C(c1ccc(C)cc1C)NC2 (stereo not drawn)	i	i	i	i	i	·	·
